In ChEMBL document CHEMBL2021854, “2-Aminopyrimidine based 4-aminoquinoline anti-plasmodial agents. Synthesis, biological activity, structure-activity relationship and mode of action studies” (Eur J Med Chem, 2012):

System: Coxsackievirus B4
Assay: Antiviral activity against Coxsackie virus B4 infected in human HeLa cells assessed as inhibition of virus-induced cytopathogenicity after 4 days
Assay type: functional, organism-based
Conditions: Enterovirus B, 96 h
In short: (§1)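 Confluent HEL, Vero or HeLa monolayers were inoculated with 100 CCID50 of virus in the presence of varying concentrations of compound. Cytopathicity was scored when it reached completion in untreated, virus-infected control cultures.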

Compound	EC50
CCOC(=O)c1c(C)nc(NCCNc2ccnc3cc(Cl)ccc23)nc1-c1ccccc1	> 4 µM

System: Respiratory syncytial virus
Assay: Antiviral activity against Respiratory syncytial virus infected in human HeLa cells assessed as inhibition of virus-induced cytopathogenicity after 4 days
Assay type: functional, organism-based
Conditions: 96 h
In short: as §1

Compound	EC50
CCOC(=O)c1c(C)nc(NCCNc2ccnc3cc(Cl)ccc23)nc1-c1ccccc1	> 4 µM

System: Influenza A virus
Assay: Antiviral activity against Influenza A virus H1N1 infected in MDCK cells assessed as reduction visual scoring of virus-induced cytopathogenicity after 4 days
Assay type: functional, organism-based
Conditions: 96 h
In short: (§2)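 MDCK monolayers infected with 100 CCID50 of influenza A (H1N1 or H3N2) or influenza B, with varying compound concentrations. Cytopathicity read when untreated infected controls reached complete CPE.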

Compound	EC50
CCOC(=O)c1c(C)nc(NCCNc2ccnc3cc(Cl)ccc23)nc1-c1ccccc1	> 0.16 µM

System: Influenza A virus
Assay: Antiviral activity against Influenza A virus H3N2 infected in MDCK cells assessed as reduction visual scoring of virus-induced cytopathogenicity after 4 days
Assay type: functional, organism-based
Conditions: 96 h
In short: as §2

Compound	EC50
CCOC(=O)c1c(C)nc(NCCNc2ccnc3cc(Cl)ccc23)nc1-c1ccccc1	> 0.16 µM

System: Influenza B virus
Assay: Antiviral activity against Influenza B virus infected in MDCK cells assessed as reduction visual scoring of virus-induced cytopathogenicity after 4 days
Assay type: functional, organism-based
Conditions: 96 h
In short: as §2

Compound	EC50
CCOC(=O)c1c(C)nc(NCCNc2ccnc3cc(Cl)ccc23)nc1-c1ccccc1	> 0.16 µM

System: Influenza A virus
Assay: Antiviral activity against Influenza A virus H1N1 infected in MDCK cells assessed as inhibition of virus-induced cytopathogenicity after 4 days by colorimetric formazan-based MTS assay
Assay type: functional, organism-based
Conditions: 96 h

Compound	EC50
CCOC(=O)c1c(C)nc(NCCNc2ccnc3cc(Cl)ccc23)nc1-c1ccccc1	> 0.16 µM

System: Influenza A virus
Assay: Antiviral activity against Influenza A virus H3N2 infected in MDCK cells assessed as inhibition of virus-induced cytopathogenicity after 4 days by colorimetric formazan-based MTS assay
Assay type: functional, organism-based
Conditions: 96 h

Compound	EC50
CCOC(=O)c1c(C)nc(NCCNc2ccnc3cc(Cl)ccc23)nc1-c1ccccc1	> 0.16 µM

System: Influenza B virus
Assay: Antiviral activity against Influenza B virus infected in MDCK cells assessed as inhibition of virus-induced cytopathogenicity after 4 days by colorimetric formazan-based MTS assay
Assay type: functional, organism-based
Conditions: 96 h

Compound	EC50
CCOC(=O)c1c(C)nc(NCCNc2ccnc3cc(Cl)ccc23)nc1-c1ccccc1	> 0.16 µM

System: Human betaherpesvirus 5
Assay: Antiviral activity against Cytomegalovirus AD-169 infected in HEL cells assessed as inhibition of virus plaque formation after 4 days
Assay type: functional, organism-based
Conditions: Human betaherpesvirus 5, AD169, HEL, 96 h

Compound	EC50
CCOC(=O)c1c(C)nc(NCCNc2ccnc3cc(Cl)ccc23)nc1-c1ccccc1	> 4 µM

System: Human betaherpesvirus 5
Assay: Antiviral activity against Human cytomegalovirus Davis infected in HEL cells assessed as inhibition of virus plaque formation after 4 days
Assay type: functional, organism-based
Conditions: Human betaherpesvirus 5, Davis, 96 h

Compound	EC50
CCOC(=O)c1c(C)nc(NCCNc2ccnc3cc(Cl)ccc23)nc1-c1ccccc1	> 4 µM

System: HeLa
Assay: Cytotoxicity against human HeLa cells assessed as cell viability by colorimetric formazan-based MTS assay
Conditions: not given

Compound	CC50
CCOC(=O)c1c(C)nc(NCCNc2ccnc3cc(Cl)ccc23)nc1-c1ccccc1	7.9 µM

System: Human alphaherpesvirus 3
Assay: Antiviral activity against […] expressing thymidine kinase infected in HEL cells assessed as reduction of virus plaque formation after 4 days
Assay type: functional, cell-based
Conditions: Human alphaherpesvirus 3, strain Oka vaccine, 96 h

Compound	EC50
CCOC(=O)c1c(C)nc(NCCNc2ccnc3cc(Cl)ccc23)nc1-c1ccccc1	> 4 µM

System: Human alphaherpesvirus 3
Assay: Antiviral activity against thymidine kinase-deficient […] infected in HEL cells assessed as reduction of virus plaque formation after 4 days
Assay type: functional, organism-based
Conditions: Human alphaherpesvirus 3, 07-1, HEL, 96 h

Compound	EC50
CCOC(=O)c1c(C)nc(NCCNc2ccnc3cc(Cl)ccc23)nc1-c1ccccc1	> 20 µM

System: not listed separately
Assay: Cytotoxicity against cat CRFK cells assessed as cell viability by colorimetric formazan-based MTS assay
Design: species or system Felis catus
Conditions: crfk

Compound	CC50
CCOC(=O)c1c(C)nc(NCCNc2ccnc3cc(Cl)ccc23)nc1-c1ccccc1	7.3 µM

System: Feline infectious peritonitis virus
Assay: Antiviral activity against FIPV infected in cat CRFK cells assessed as inhibition of virus-induced cytopathic effect after 4 days by colorimetric formazan-based MTS assay
Assay type: functional, cell-based
Conditions: Alphacoronavirus 1, CRFK, 96 h

Compound	EC50
CCOC(=O)c1c(C)nc(NCCNc2ccnc3cc(Cl)ccc23)nc1-c1ccccc1	> 4 µM

System: Felid alphaherpesvirus 1
Assay: Antiviral activity against Feline herpesvirus infected in cat CRFK cells assessed as inhibition of virus-induced cytopathic effect after 4 days by colorimetric formazan-based MTS assay
Assay type: functional, organism-based
Conditions: Felid alphaherpesvirus 1, CRFK, 96 h

Compound	EC50
CCOC(=O)c1c(C)nc(NCCNc2ccnc3cc(Cl)ccc23)nc1-c1ccccc1	> 4 µM

System: Human immunodeficiency virus 1
Assay: Antiviral activity against HIV1 infected in human CEM cells assessed as inhibition of virus-induced cytopathic effect after 4 days
Assay type: functional, organism-based
Conditions: Human immunodeficiency virus 1, CCRF-CEM, 96 h
In short: (§3)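 CEM T-lymphocytes (~3 × 10^5 cells/ml) were infected with HIV-1 IIIB or HIV-2 ROD at ~100 CCID50, then immediately plated with a range of compound concentrations. Giant cell formation was scored microscopically after 4 days at 37 °C. Cytostatic activity was tested in parallel in uninfected CEM cells.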

Compound	EC50
CCOC(=O)c1c(C)nc(NCCNc2ccnc3cc(Cl)ccc23)nc1-c1ccccc1	> 2 µM

System: Human immunodeficiency virus 2
Assay: Antiviral activity against HIV2 infected in human CEM cells assessed as inhibition of virus-induced cytopathic effect after 4 days
Assay type: functional, organism-based
Conditions: Human immunodeficiency virus 2, CCRF-CEM, 96 h
In short: as §3

Compound	EC50
CCOC(=O)c1c(C)nc(NCCNc2ccnc3cc(Cl)ccc23)nc1-c1ccccc1	> 2 µM

System: not listed separately
Assay: Inhibition of beta-hematin formation assessed as Ferriprotoporphyrin IX biomineralisation at 1 mg/ml after 24 hrs
Assay type: functional
Conditions: not given
In short: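 Hemin chloride (0.5 mg/ml in DMSO) mixed with 0.5 M sodium acetate buffer pH 4.4 and drug or solvent control, incubated 37 °C for 24 h. Pellet washed with DMSO to remove unreacted hemin, dissolved in 0.1 N NaOH, absorbance read at 405 nm; percent inhibition relative to control. Highest concentration tested 1 mg/ml.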

Compound	inhibition
CCOC(=O)c1c(C)nc(NCCNc2ccnc3cc(Cl)ccc23)nc1-c1ccccc1	96%
